From ChEMBL document CHEMBL1177711, “Novel quinolizidinyl derivatives as antiarrhythmic agents: 2. Further investigation” (J Med Chem, 2010)
Each block holds one compound with its values, some of them ahead of it.

Tests used:
[1] = Negative chronotropic activity against potassium-induced contraction in guinea pig left atrium assessed as decrease atrial rate at 10 uM relative to control; type: functional, Cavia porcellus, Cardiac atrium; set-up: scale not given: the % may be the effect or the level left
[2] = system: Aorta; assay: Vasorelaxant activity in potassium depolarized guinea pig aortic strip assessed as inhibition of calcium-induced contraction at 50 uM; type: functional; conditions: Cavia porcellus
[3] = Antiarrhythmic activity in sinusoidal alternating current-induced guinea pig left atrium assessed as increase in current strength at which extra beats occur at 1 uM measured every 30 mins; type: functional, Cavia porcellus, Cardiac atrium
In short: (§1)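 Isolated guinea pig left atria, electrically driven at 1 Hz, were exposed to sinusoidal alternating current to induce arrhythmia. The read-out was the rise in the ac-arrhythmia threshold over concentrations up to 100 μM.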

[4] = Negative inotropic activity against potassium-induced contraction in guinea pig left atrium assessed as decrease in developed tension; type: functional, tissue-based; conditions: Cavia porcellus, Cardiac atrium
[5] = Negative inotropic activity against potassium-induced contraction in guinea pig left atrium assessed as decrease in developed tension at 5 uM relative to control; type: functional, Cavia porcellus, Cardiac atrium; set-up: scale not given: the % may be the effect or the level left
[6] = Negative chronotropic activity against potassium-induced contraction in guinea pig left atrium assessed as decrease atrial rate; type: functional, tissue-based; conditions: Cavia porcellus, Cardiac atrium
[7] = Negative chronotropic activity against potassium-induced contraction in guinea pig left atrium assessed as decrease atrial rate at 100 uM relative to control; type: functional, Cavia porcellus, Cardiac atrium; set-up: scale not given: the % may be the effect or the level left
[8] = Antiarrhythmic activity in sinusoidal alternating current-induced guinea pig left atrium assessed as increase in current strength at which extra beats occur at 0.5 uM measured every 30 mins; type: functional, Cavia porcellus, Cardiac atrium; in short: as §1
[9] = system: Aorta; assay: Vasorelaxant activity in potassium depolarized guinea pig aortic strip assessed as inhibition of calcium-induced contraction at 100 uM; type: functional; conditions: Cavia porcellus
[10] = Negative inotropic activity against potassium-induced contraction in guinea pig left atrium assessed as decrease in developed tension at 50 uM relative to control; type: functional, Cavia porcellus, Cardiac atrium; set-up: scale not given: the % may be the effect or the level left
[11] = Negative inotropic activity against potassium-induced contraction in guinea pig left atrium assessed as decrease in developed tension at 1 uM relative to control; type: functional, Cavia porcellus, Cardiac atrium; set-up: scale not given: the % may be the effect or the level left
[12] = Antiarrhythmic activity in sinusoidal alternating current-induced guinea pig left atrium assessed as increase in current strength at which extra beats occur at 10 uM measured every 30 mins; type: functional, Cavia porcellus, Cardiac atrium; in short: as §1
[13] = Antiarrhythmic activity in sinusoidal alternating current-induced guinea pig left atrium assessed as increase in current strength at which extra beats occur at 5 uM measured every 30 mins; type: functional, Cavia porcellus, Cardiac atrium; in short: as §1
[14] = Negative inotropic activity against potassium-induced contraction in guinea pig left atrium assessed as decrease in developed tension at 10 uM relative to control; type: functional, Cavia porcellus, Cardiac atrium; set-up: scale not given: the % may be the effect or the level left
[15] = […] chronotropic activity against potassium-induced contraction in guinea pig left atrium assessed as decrease atrial rate at 100 uM relative to control; type: functional, Cavia porcellus, Cardiac atrium; set-up: scale not given: the % may be the effect or the level left
[16] = Antiarrhythmic activity in sinusoidal alternating current-induced guinea pig left atrium assessed as increase in current strength at which extra beats occur measured every 30 mins; type: functional, tissue-based; conditions: Cavia porcellus, Cardiac atrium, 0.5 h; in short: as §1
[17] = Negative inotropic activity against potassium-induced contraction in guinea pig left atrium assessed as decrease in developed tension at 0.5 uM relative to control; type: functional, Cavia porcellus, Cardiac atrium; set-up: scale not given: the % may be the effect or the level left
[18] = system: Heart; assay: Cardioprotective effect in Langendorff perfused guinea pig spontaneously beating […] assessed as heart rat at 0.1 uM (RVb = 175 to 190 +/- 5 to 11 bpm); type: functional, Cavia porcellus
[19] = Cardioprotective effect in Langendorff perfused guinea pig spontaneously beating […] assessed as atrioventicular conduction time at 1 uM (RVb = 50 to 55 +/- 1 to 4 ms); type: functional; conditions: Cavia porcellus
In short: (§2)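 Whole guinea pig hearts were Langendorff-perfused and their ECG recorded at graded concentrations. Intervals read were PR (atrioventricular conduction time), QT (ventricular action potential duration) and QRS (intraventricular conduction time).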

[20] = system: Heart; assay: Cardioprotective effect in Langendorff perfused guinea pig spontaneously beating […] assessed as heart rat at 0.001 uM (RVb = 175 to 190 +/- 5 to 11 bpm); type: functional, Cavia porcellus
[21] = Ratio of compound to auinidine for antiarrhythmic activity in sinusoidal alternating current-induced guinea pig left atrium; type: functional, Cavia porcellus, Cardiac atrium
In short: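 The antiarrhythmic EC50 was taken from the ac-arrhythmia threshold rise in 1 Hz-driven guinea pig left atria, using probit analysis.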

[22] = Cardioprotective effect in Langendorff perfused guinea pig spontaneously beating […] assessed as duration of ventricular action potential at 1 uM (RVb = 140 to 161 +/- 2 to 8 ms); type: functional, Cavia porcellus, Cardiac ventricle; in short: as §2
[23] = Cardioprotective effect in Langendorff perfused guinea pig spontaneously beating […] assessed as duration of ventricular action potential at 0.01 uM (RVb = 140 to 161 +/- 2 to 8 ms); type: functional, Cavia porcellus, Cardiac ventricle; in short: as §2
[24] = Cardioprotective effect in Langendorff perfused guinea pig spontaneously beating […] assessed as intraventicular conduction time at 10 uM (RVb = 19 to 24 +/- 1 to 2 ms); type: functional; conditions: Cavia porcellus; in short: as §2
[25] = Antiarrhythmic activity in sinusoidal alternating current-induced guinea pig left atrium assessed as increase in current strength at which extra beats occur at 100 uM measured every 30 mins; type: functional, Cavia porcellus, Cardiac atrium; in short: as §1
[26] = Cardioprotective effect in Langendorff perfused guinea pig spontaneously beating […] assessed as atrioventicular conduction time at 10 uM (RVb = 50 to 55 +/- 1 to 4 ms); type: functional; conditions: Cavia porcellus; in short: as §2
[27] = Cardioprotective effect in Langendorff perfused guinea pig spontaneously beating […] assessed as duration of ventricular action potential at 0.1 uM (RVb = 140 to 161 +/- 2 to 8 ms); type: functional, Cavia porcellus, Cardiac ventricle; in short: as §2
[28] = Cardioprotective effect in Langendorff perfused guinea pig spontaneously beating […] assessed as intraventicular conduction time at 1 uM (RVb = 19 to 24 +/- 1 to 2 ms); type: functional; conditions: Cavia porcellus; in short: as §2
[29] = system: Heart; assay: Cardioprotective effect in Langendorff perfused guinea pig spontaneously beating […] assessed as heart rat at 1 uM (RVb = 175 to 190 +/- 5 to 11 bpm); type: functional, Cavia porcellus
[30] = Negative chronotropic activity against potassium-induced contraction in guinea pig left atrium assessed as decrease atrial rate at 50 uM relative to control; type: functional, Cavia porcellus, Cardiac atrium; set-up: scale not given: the % may be the effect or the level left
[31] = Cardioprotective effect in Langendorff perfused guinea pig spontaneously beating […] assessed as atrioventicular conduction time at 0.001 uM (RVb = 50 to 55 +/- 1 to 4 ms); type: functional; conditions: Cavia porcellus; in short: as §2
[32] = Cardioprotective effect in Langendorff perfused guinea pig spontaneously beating […] assessed as intraventicular conduction time at 0.001 uM (RVb = 19 to 24 +/- 1 to 2 ms); type: functional; conditions: Cavia porcellus; in short: as §2
[33] = system: Heart; assay: Cardioprotective effect in Langendorff perfused guinea pig spontaneously beating […] assessed as heart rat at 10 uM (RVb = 175 to 190 +/- 5 to 11 bpm); type: functional, Cavia porcellus
[34] = system: Heart; assay: Cardioprotective effect in Langendorff perfused guinea pig spontaneously beating […] assessed as heart rat at 0.01 uM (RVb = 175 to 190 +/- 5 to 11 bpm); type: functional, Cavia porcellus
[35] = Cardioprotective effect in Langendorff perfused guinea pig spontaneously beating […] assessed as atrioventicular conduction time at 0.1 uM (RVb = 50 to 55 +/- 1 to 4 ms); type: functional; conditions: Cavia porcellus; in short: as §2
[36] = Cardioprotective effect in Langendorff perfused guinea pig spontaneously beating […] assessed as intraventicular conduction time at 0.01 uM (RVb = 19 to 24 +/- 1 to 2 ms); type: functional; conditions: Cavia porcellus; in short: as §2
[37] = Cardioprotective effect in Langendorff perfused guinea pig spontaneously beating […] assessed as duration of ventricular action potential at 0.001 uM (RVb = 140 to 161 +/- 2 to 8 ms); type: functional, Cavia porcellus, Cardiac ventricle; in short: as §2
[38] = Cardioprotective effect in Langendorff perfused guinea pig spontaneously beating […] assessed as intraventicular conduction time at 0.1 uM (RVb = 19 to 24 +/- 1 to 2 ms); type: functional; conditions: Cavia porcellus; in short: as §2
[39] = Cardioprotective effect in Langendorff perfused guinea pig spontaneously beating […] assessed as atrioventicular conduction time at 0.01 uM (RVb = 50 to 55 +/- 1 to 4 ms); type: functional; conditions: Cavia porcellus; in short: as §2
[40] = Cardioprotective effect in Langendorff perfused guinea pig spontaneously beating […] assessed as duration of ventricular action potential at 10 uM (RVb = 140 to 161 +/- 2 to 8 ms); type: functional, Cavia porcellus, Cardiac ventricle; in short: as §2

SMILES: COc1ccc2c(c1)nc(Cc1ccccc1)c(=O)n2C[C@H]1CCCN2CCCC[C@@H]12
- Activity [1]: 62%
- inhibition at 50 µM [2]: 18%
- Activity [3]: 14%
- EC50 [4]: 110 nM
- Activity [5]: 86%
- EC50 [6]: 2750 nM

SMILES: Cc1cccc(C)c1NC[C@@H]1CCCN2CCCC[C@H]12
- Activity [1]: 40%
- inhibition at 50 µM [2]: 27%
- EC50 [4]: 23 nM
- Activity [11]: 75%
- Activity [12]: 28%

SMILES: Cc1cccc(C)c1NCC[C@@H]1CCCN2CCCC[C@H]12
- Activity [18]: 163 bpm
- AV conduction time [19]: 58 ms
- EC50 [16]: 460 nM
- Activity [20]: 182 bpm
- Ratio [21]: 3
- Activity [22]: 170 ms
- Activity [23]: 157 ms
- intraventricular conduction time [24]: 21 ms
- Activity [25]: 208%
- AV conduction time [26]: 59 ms
- Activity [27]: 160 ms
- intraventricular conduction time [28]: 20 ms
- Activity [29]: 142 bpm
- Activity [30]: 72%
- AV conduction time [31]: 53 ms
- intraventricular conduction time [32]: 19 ms
- Activity [33]: 136 bpm
- Activity [34]: 171 bpm
- inhibition at 50 µM [2]: 28%
- AV conduction time [35]: 57 ms
- intraventricular conduction time [36]: 19 ms
- EC50 [4]: 340 nM
- Activity [37]: 154 ms
- Activity [10]: 89%
- intraventricular conduction time [38]: 20 ms
- AV conduction time [39]: 56 ms
- EC50 [6]: 6890 nM
- Activity [40]: 175 ms

The remaining compounds from weak to strong by EC50 [4], led by results:

- EC50 [4]: 74 nM
SMILES: O=C(Cn1nc2ccc(Cl)cc2n1)NC[C@@H]1CCCN2CCCC[C@H]12
- Activity [7]: 27%
- Activity [13]: 28%
- inhibition at 100 µM [9]: 26%
- Activity [14]: 92%

- EC50 [4]: 35 nM
SMILES: O=C(Cn1nc2ccccc2n1)NC[C@@H]1CCCN2CCCC[C@H]12
- Activity [7]: 34%
- Activity [8]: 26%
- inhibition at 100 µM [9]: 4%
- Activity [10]: 98%

- EC50 [4]: 17 nM
SMILES: COc1cc(C(=O)NC[C@@H]2CCCN3CCCC[C@H]23)cc(OC)c1OC
- Activity [15]: 11%
- EC50 [16]: 2620 nM
- inhibition at 100 µM [9]: 7%
- Activity [12]: 56%
- Activity [17]: 79%
